Assay results reported in ChEMBL document CHEMBL1141653, “New bis(2-aminoimidazoline) and bisguanidine DNA minor groove binders with potent in vivo antitrypanosomal and antiplasmodial activity” (J Med Chem, 2008).
Active and inactive are the calls of the source. No cut-off for these calls is given here.

Key:
[1] = Binding affinity for DNA assessed as thermal melting temperature
In short: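 Thermal melting of poly(dA)·poly(dT): DNA at 40 µM base with compound at 12 µM (ratio 0.3) in MES 0.01 M / EDTA 0.001 M buffer, pH 6.25. A260 followed from 20 to 95 °C at 0.5 °C/min. Value is ΔTm.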

Ferriprotoporphyrin IX [2] = test: Inhibition of ferriprotoporphyrin 9 biomineralization at 1 mg/ml; format: functional
In short: (§1)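 β-Hematin formation: hemin chloride (0.5 mg/mL in DMSO) with 0.5 M sodium acetate pH 4.4 and drug dilutions, 37 °C for 18–24 h. Pellet washed with DMSO, dissolved in 0.1 N NaOH, A405 read. Percent inhibition relative to solvent control. IC₅₀ derived, or percent inhibition at 1 mg/mL (highest concentration) given when no IC₅₀.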

L6 = test: Cytotoxicity against rat L6 cells; format: cell-based
[3] = Selectivity index, ratio of IC50 for rat L6 cells to IC50 for Trypanosoma brucei rhodesiense STIB900; format: functional
In short: (§2)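 Ratio of the IC₅₀ on L-6 rat skeletal myoblasts to the parasite IC₅₀. Cytotoxicity measured in RPMI 1640 with L-glutamine and 10% FBS, serial dilutions 90 to 0.123 µg/mL, duplicate. After 72 h, Alamar blue (resazurin) added for 2 h. Fluorescence read at ex 536 / em 588 nm.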

[4] = Selectivity index, ratio of IC50 for rat L6 cells to IC50 for Plasmodium falciparum K1; format: functional; in short: as §2
Plasmodium falciparum = test: Antiplasmodial activity against Plasmodium falciparum K1 in [3H]hypoxanthine incorporation assay; format: functional, organism-based; conditions: K1, 72 h
In short: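 K1 erythrocytic stages in RPMI 1640 without hypoxanthine with AlbuMax, human A⁺ red cells at 2.5% hematocrit, 0.3% parasitemia. Compounds taken from 10 mg/mL DMSO stock, tested as serial doubling dilutions at 37 °C in 4% CO₂/3% O₂/93% N₂. After 48 h, ³H-hypoxanthine (0.5 µCi) added for 24 h more; incorporation by scintillation counting. IC₅₀ from sigmoidal curves.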

[5] = test system: Trypanosoma brucei rhodesiense; test: Antitrypanosomal activity against Trypanosoma brucei rhodesiense STIB900; format: functional, organism-based
In short: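 Bloodstream forms (10⁴ per well) in MEM with 15% heat-inactivated horse serum, 25 mM HEPES, 2-mercaptoethanol, hypoxanthine. 3-fold serial dilutions from 90 to 0.123 µg/mL, in duplicate. Incubation 72 h at 37 °C, 5% CO₂. Resazurin then added for 2–4 h more. Fluorescence read at ex 536 / em 588 nm.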

Mus musculus = test: Toxicity in Plasmodium berghei ANKA infected NMRI mice (Mus musculus) at 50 mg/kg, intraperitoneally for 4 days; format: organism-based; parameters: dose 50 mg/kg, route intraperitoneal; conditions: in vivo, ip, 96 h
In short: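 Toxicity recorded in the P. berghei ANKA model. Female NMRI mice (20–22 g), three per group, infected iv with 2 × 10⁷ parasitized erythrocytes. Compound in DMSO diluted 10-fold in water, dosed ip at 4, 24, 48 and 72 h post-infection. Survival followed up to 30 days after infection.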

Ferriprotoporphyrin IX [6] = test: Inhibition of ferriprotoporphyrin 9 biomineralization; format: functional; in short: as §1
[7] = test system: Trypanosoma brucei rhodesiense; test: Antitrypanosomal activity against Trypanosoma brucei rhodesiense STIB900 infected NMRI mouse assessed as number of cured animals at 20 mg/kg, ip after 4 days; format: functional, organism-based; parameters: dose 20 mg/kg
In short: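 Mice infected ip with 2 × 10⁴ STIB900 bloodstream forms. Groups of four treated ip on days 3–6, with an untreated control group. Parasitemia checked every second day to day 14, then twice weekly to day 60. Mice surviving and aparasitemic at 60 days counted as cured.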

[8] = test system: Trypanosoma brucei rhodesiense; test: Antitrypanosomal activity against Trypanosoma brucei rhodesiense STIB900 infected NMRI mouse assessed as survival of animals administered at 20 mg/kg, ip after 4 days; format: functional; conditions: route intraperitoneal
In short: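 Mice infected ip with 2 × 10⁴ bloodstream forms of T. b. rhodesiense STIB900. Groups of four treated ip on days 3–6, untreated control group. Parasitemia checked every second day to day 14, then twice weekly to day 60. Deaths recorded for mean survival time. Surviving aparasitemic mice at 60 days counted as cured.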

| SMILES | ΔTm [1] | inhibition (Ferriprotoporphyrin IX [2]) | IC50 (L6) | Ratio IC50 [3] | Ratio IC50 [4] | IC50 (Plasmodium falciparum) | IC50 [5] | Activity (Mus musculus) | IC50 (Ferriprotoporphyrin IX [6]) | Activity [7] | Survival [8] |
| --- | --- | --- | --- | --- | --- | --- | --- | --- | --- | --- | --- |
| N=C(N)Nc1ccc(Nc2ccc(NC(=N)N)cc2)cc1 | 29.6 °C | 0% | 650 nM | 30 | 36 | 18 nM | 22 nM | – | – | – | – |
| Cl.N=C(N)Nc1ccc(C2CCN(c3ccc(NC(=N)N)cc3)CC2)cc1 | 30 °C | 0% | 24000 nM | 111 | 585 | 41 nM | 217 nM | Toxic | – | – | – |
| N=C(N)Nc1ccc2c(c1)Cc1ccc(NC(=N)N)cc1C2 | 31.1 °C | 0% | 730 nM | 15 | 83 | 8.8 nM | 50 nM | Toxic | – | – | – |
| Cl.N=C(N)Nc1ccc(NC(=O)Nc2ccc(NC(=N)N)cc2)cc1 | 24.1 °C | 0% | > 235000 nM | >1256 | >2547 | 96 nM | 187 nM | Toxic | – | – | – |
| c1cc2c(cc1NC1=NCCN1)Cc1ccc(NC3=NCCN3)cc1C2 | 33.2 °C | – | 37200 nM | 620 | 2000 | 18.6 nM | 60 nM | – | 161000 nM | Active | >60 days |
| N=C(N)Nc1ccc(Cc2ccc(NC(=N)N)cc2)cc1 | 15 °C | 0% | 2800 nM | 17 | 88 | 32 nM | 161 nM | – | – | – | – |
| CCCCC[P+](CCCCC)(CCCCC)Cc1ccc(C(=O)c2ccc(C[P+](CCCCC)(CCCCC)CCCCC)cc2)cc1.[Br-].[Br-] | 1.2 °C | – | 11800 nM | 29 | 223 | 53 nM | 414 nM | – | 219000 nM | – | – |
| O=C(c1ccc(NC2=NCCN2)cc1)c1ccc(NC2=NCCN2)cc1 | – | – | > 214000 nM | – | >1658 | 129 nM | 2050 nM | – | 117000 nM | – | – |
| Cl.Cl.O=C(Nc1ccc(NC2=NCCN2)cc1)c1ccc(NC2=NCCN2)cc1 | 47.1 °C | – | 193000 nM | 7720 | 6893 | 28 nM | 25 nM | – | 705000 nM | Active | >60 days |
| c1cc(NC2=NCCN2)ccc1CCc1ccc(NC2=NCCN2)cc1 | 31.2 °C | 0% | 34900 nM | 646 | 2181 | 16 nM | 54 nM | – | – | Active | >60 days |
| Cl.c1cc(C2CCN(c3ccc(NC4=NCCN4)cc3)CC2)ccc1NC1=NCCN1 | 35 °C | 0% | 132000 nM | 3474 | 12000 | 11 nM | 38 nM | – | – | – | >47.25 days |
| N=C(N)Nc1ccc(Sc2ccc(NC(=N)N)cc2)cc1 | 20.1 °C | 0% | 2660 nM | 26 | 76 | 35 nM | 102 nM | – | – | – | – |
| CCOC(CNC(=N)Nc1ccc(Nc2ccc(NC(=N)NCC(OCC)OCC)cc2)cc1)OCC | 13.6 °C | – | > 175000 nM | >767 | >1548 | 113 nM | 228 nM | – | 162000 nM | – | – |
| N=C(N)Nc1ccc(CCc2ccc(NC(=N)N)cc2)cc1 | 26.1 °C | 0% | 1090 nM | 24 | 57 | 19 nM | 45 nM | Toxic | – | – | – |
| Cl.N=C(N)Nc1ccc(NC(=S)Nc2ccc(NC(=N)N)cc2)cc1 | 23 °C | – | 15500 nM | 29 | 26 | 607 nM | 538 nM | – | 686000 nM | – | – |
| Cl.O=C(Nc1ccc(NC2=NCCN2)cc1)Nc1ccc(NC2=NCCN2)cc1 | 31 °C | – | 104000 nM | 852 | 3714 | 28 nM | 122 nM | – | 393000 nM | Active | >60 days |
| CC(C)(C)OC(=O)N1CCN(C(=O)OC(C)(C)C)C1=Nc1ccc(Nc2ccc(N=C3N(C(=O)OC(C)(C)C)CCN3C(=O)OC(C)(C)C)cc2)cc1 | – | – | 9800 nM | – | 166 | 59 nM | 48 nM | – | 171000 nM | – | – |
| N=C(N)Nc1ccc(Oc2ccc(NC(=N)N)cc2)cc1 | 22.1 °C | 0% | 1640 nM | 8 | 36 | 46 nM | 196 nM | – | – | – | – |
| CC(C)(C)OC(=O)/N=C(/NC(=O)OC(C)(C)C)Nc1ccc(Nc2ccc(N/C(=N\C(=O)OC(C)(C)C)NC(=O)OC(C)(C)C)cc2)cc1 | – | 45% | 3700 nM | – | 48 | 77 nM | 470 nM | – | – | – | – |
| c1cc2c(cc1NC1=NCCN1)Cc1cc(NC3=NCCN3)ccc1-2 | 44.1 °C | – | 83400 nM | 17020 | 7252 | 11.5 nM | 4.9 nM | – | 491000 nM | – | – |
| Cl.Cl.N=C(N)Nc1ccc(NC(=O)c2ccc(NC(=N)N)cc2)cc1 | 40.1 °C | 0% | 11500 nM | 319 | 209 | 55 nM | 36 nM | – | – | Active | >60 days |
